Data from ChEMBL document CHEMBL2203262, “The design and synthesis of indazole and pyrazolopyridine based glucokinase activators for the treatment of type 2 diabetes mellitus” (Bioorg Med Chem Lett, 2012).
Values after ≈ are worked out from the molar mass of the structure shown. Each block holds one compound with its values, some of them ahead of it.

Key:
[1] = Kinetic solubility of the compound; assay type: physicochemical; settings: read-out: Kinetic_solubility
[2] = Lipophilicity, log D of the compound by shake flask method; assay type: physicochemical; settings: octanol/water
[3] = Intrinsic clearance of the compound in human liver microsomes; assay type: ADME, Microsome; settings: read-out: CLH
Summary of the method: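 Human liver microsomal stability; intrinsic clearance expressed as ml/min/kg.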

Hexokinase-4 [4] = target: T1, Hexokinase-4 (Homo sapiens, UniProt P35557); test: Activation of recombinant human glucokinase assessed measuring rate of glucose 6-phosphate formation using G6PDH/NADP coupling
T1 sequence (P35557 whole entry): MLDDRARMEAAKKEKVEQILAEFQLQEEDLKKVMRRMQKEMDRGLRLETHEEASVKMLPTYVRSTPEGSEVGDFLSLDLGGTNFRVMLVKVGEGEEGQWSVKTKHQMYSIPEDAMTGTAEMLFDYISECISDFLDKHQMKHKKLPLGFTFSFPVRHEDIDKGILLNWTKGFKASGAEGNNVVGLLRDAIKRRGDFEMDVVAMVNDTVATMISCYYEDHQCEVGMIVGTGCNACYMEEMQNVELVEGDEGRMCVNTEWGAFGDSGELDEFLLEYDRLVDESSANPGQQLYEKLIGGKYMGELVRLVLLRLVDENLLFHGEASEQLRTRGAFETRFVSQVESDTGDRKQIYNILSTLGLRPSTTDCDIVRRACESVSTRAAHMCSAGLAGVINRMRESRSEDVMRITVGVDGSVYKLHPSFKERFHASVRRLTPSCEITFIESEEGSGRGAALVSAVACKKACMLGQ

[5] = Passive permeability of the compound in dog RRCK cells; assay type: ADME, cell-based, Canis lupus familiaris, MDCKII-LE; settings: MDCK, read-out: permeability
Summary of the method: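 Passive permeability measured in the RRCK cell line; reported as 10^-6 cm/s.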

Rattus norvegicus [6] = test: Toxicity in Sprague-Dawley rat assessed as hypoglycemia at 10 to 250 mg/kg, po; assay type: organism-based; set-up: dose 10-250 mg/kg, route oral; settings: in vivo
Summary of the method: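 Oral glucose tolerance test in overnight-fasted Sprague-Dawley rats. Single oral dose of 10–250 mg/kg (suspension in 30% sulfobutylether/water) given at t = −60 min, then 2 g/kg glucose orally at t = 0. Hypoglycemia defined as blood glucose <60 mg/dL. n = 7/group.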

[7] = Half life in Wistar-Han rat at 5 mg/kg, po; assay type: ADME, organism-based; set-up: dose 5 mg/kg, route oral; settings: in vivo
[8] = Clearance in Wistar-Han rat at 1 mg/kg, iv; assay type: ADME, organism-based; set-up: dose 1 mg/kg, route intravenous; settings: in vivo
Summary of the method: (§1)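 Wistar-Han rats, n = 3 animals/group. Single intravenous dose of 1 mg/kg; plasma pharmacokinetic parameters determined.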

[9] = AUC in Wistar-Han rat at 1 mg/kg, iv; assay type: ADME, organism-based; set-up: dose 1 mg/kg, route intravenous; settings: plasma
Summary of the method: (§2)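 Pharmacokinetics in Wistar-Han rats, n = 3 animals per group. Intravenous dosing was at 1 mg/kg, and oral dosing was at 5 mg/kg. Plasma AUC, Cmax, t1/2, clearance, Vdss and oral bioavailability were derived. Urine was collected after the i.v. dose to assess renal excretion.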

[10] = Volume of distribution at steady state in Wistar-Han rat at 1 mg/kg, iv; assay type: ADME, organism-based; set-up: dose 1 mg/kg, route intravenous; settings: in vivo, read-out: Vdss; summary of the method: as §1
[11] = AUC in Wistar-Han rat at 5 mg/kg, po; assay type: ADME, organism-based; set-up: dose 5 mg/kg, route oral; settings: plasma; summary of the method: as §2
[12] = Genotoxicity in micronucleus
[13] = Cmax in Wistar-Han rat at 1 mg/kg, iv; assay type: ADME, organism-based; set-up: dose 1 mg/kg, route intravenous; settings: in vivo; summary of the method: as §1
[14] = Half life in Wistar-Han rat at 1 mg/kg, iv; assay type: ADME, organism-based; set-up: dose 1 mg/kg, route intravenous; settings: in vivo; summary of the method: as §1
[15] = Fraction unbound in rat plasma; assay type: ADME, cell-free
[16] = Drug excretion in Wistar-Han rat urine at 1 mg/kg, iv; assay type: ADME, organism-based; set-up: dose 1 mg/kg, route intravenous; settings: read-out: Drug excretion
INS1 = test: Increase of glucose-stimulated insulin secretion in rat INS-1 cells
[17] = Oral bioavailability in Wistar-Han rat at 5 mg/kg; assay type: ADME, organism-based; settings: in vivo
[18] = target: Voltage-gated inwardly rectifying potassium channel KCNH2 (Homo sapiens, UniProt Q12809); test: Inhibition of human ERG by patch clamp assay
Voltage-gated inwardly rectifying potassium channel KCNH2, sequence (Q12809 whole entry): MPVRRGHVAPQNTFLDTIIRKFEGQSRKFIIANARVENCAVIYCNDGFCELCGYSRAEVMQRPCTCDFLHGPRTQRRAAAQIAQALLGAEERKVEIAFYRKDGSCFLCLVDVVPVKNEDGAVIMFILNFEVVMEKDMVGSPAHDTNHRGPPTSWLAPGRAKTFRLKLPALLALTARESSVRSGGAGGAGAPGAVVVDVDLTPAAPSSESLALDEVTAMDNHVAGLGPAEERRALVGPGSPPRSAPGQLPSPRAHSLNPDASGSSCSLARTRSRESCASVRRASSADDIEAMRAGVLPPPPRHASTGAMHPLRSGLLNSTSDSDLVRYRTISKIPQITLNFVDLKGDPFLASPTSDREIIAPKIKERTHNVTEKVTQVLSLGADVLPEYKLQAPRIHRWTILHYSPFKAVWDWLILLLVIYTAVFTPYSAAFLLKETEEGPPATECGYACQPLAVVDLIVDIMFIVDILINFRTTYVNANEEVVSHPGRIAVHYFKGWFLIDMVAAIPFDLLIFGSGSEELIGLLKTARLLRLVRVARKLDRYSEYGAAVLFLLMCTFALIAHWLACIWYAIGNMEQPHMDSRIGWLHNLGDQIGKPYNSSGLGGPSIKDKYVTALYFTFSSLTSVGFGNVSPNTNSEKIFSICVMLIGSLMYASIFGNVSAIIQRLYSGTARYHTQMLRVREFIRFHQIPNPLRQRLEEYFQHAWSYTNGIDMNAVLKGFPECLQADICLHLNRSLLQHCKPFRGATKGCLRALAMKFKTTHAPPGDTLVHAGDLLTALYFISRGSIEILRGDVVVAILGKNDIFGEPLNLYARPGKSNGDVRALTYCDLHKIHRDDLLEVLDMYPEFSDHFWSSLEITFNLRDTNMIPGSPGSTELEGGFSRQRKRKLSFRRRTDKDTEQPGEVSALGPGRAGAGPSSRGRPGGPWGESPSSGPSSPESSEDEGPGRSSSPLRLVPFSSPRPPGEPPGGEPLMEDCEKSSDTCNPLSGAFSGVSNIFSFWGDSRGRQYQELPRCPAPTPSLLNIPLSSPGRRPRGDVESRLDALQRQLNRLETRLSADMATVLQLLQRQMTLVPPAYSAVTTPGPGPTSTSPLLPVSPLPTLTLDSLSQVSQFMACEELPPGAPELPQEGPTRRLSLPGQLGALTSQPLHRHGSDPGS

Hexokinase-4 [19] = target: T2, Hexokinase-4 (Rattus norvegicus, UniProt P17712); test: Activation of recombinant rat glucokinase assessed measuring rate of glucose 6-phosphate formation using G6PDH/NADP coupling
T2 sequence (P17712 whole entry): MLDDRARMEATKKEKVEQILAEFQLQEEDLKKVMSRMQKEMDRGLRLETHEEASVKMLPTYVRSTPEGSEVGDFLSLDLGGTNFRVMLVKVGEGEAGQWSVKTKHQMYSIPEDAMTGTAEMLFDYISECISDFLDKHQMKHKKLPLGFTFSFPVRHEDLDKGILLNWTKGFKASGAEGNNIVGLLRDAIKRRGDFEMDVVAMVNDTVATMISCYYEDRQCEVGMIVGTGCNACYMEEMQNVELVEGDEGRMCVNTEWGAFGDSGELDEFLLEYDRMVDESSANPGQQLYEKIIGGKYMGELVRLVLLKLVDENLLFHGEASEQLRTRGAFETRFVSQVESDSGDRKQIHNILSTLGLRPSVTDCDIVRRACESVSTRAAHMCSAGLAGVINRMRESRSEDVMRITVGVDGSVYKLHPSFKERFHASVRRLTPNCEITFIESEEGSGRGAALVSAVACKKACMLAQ
Summary of the method: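 Recombinant rat glucokinase; glucose 6-phosphate formation rate followed by G6PDH/NADP coupling. Matrix format: activator at 22 concentrations (0 to 100 µM range as printed) × 16 glucose concentrations (0 to 100 mM). Nonessential activator model fitted; EC50 = concentration giving half-maximal reduction in glucose Km.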

[20] = Cmax in Wistar-Han rat at 5 mg/kg, po; assay type: ADME, organism-based; set-up: dose 5 mg/kg, route oral; settings: in vivo
[21] = Fraction unbound in human plasma; assay type: ADME, cell-free
Rattus norvegicus [22] = test: Antidiabetic activity in po dosed Sprague-Dawley rat assessed as reduction of plasma glucose AUC excursion by oral glucose tolerance test; assay type: functional, organism-based
Summary of the method: (§3)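 Sprague-Dawley rats fasted overnight, dosed orally at t = −60 min with 10, 25, 100 or 250 mg/kg as suspension in 30% sulfobutylether/water. Oral glucose challenge 2 g/kg at t = 0 min.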

Rattus norvegicus [23] = test: Antidiabetic activity in Sprague-Dawley rat assessed as reduction of plasma glucose AUC excursion at 250 mg/kg, po by oral glucose tolerance test; assay type: functional; set-up: scale not given: the % may be the effect or the level left; summary of the method: as §3
Salmonella typhimurium = test: Genotoxicity in Salmonella typhimurium by Ames test; assay type: toxicity, organism-based; settings: salmonella enterica subsp. enterica serovar typhimurium

Structure (SMILES): CCn1cc2c(Oc3ccc(S(C)(=O)=O)cc3)cc(C(=O)Nc3cnc(C)cn3)cc2n1
solubility kinetic [1]: 2.1 µM (≈ 0.948 µg/mL)
CLint scaled [3]: < 8 mL/min/kg
EC50 (Hexokinase-4 [4]): 770 nM
Papp [5]: 13.4 ×10⁻⁶ cm/s

Structure (SMILES): Cc1cnc(NC(=O)c2cc(Oc3ccc(C(=O)N(C)C)cc3)c3cn(C)nc3c2)cn1
solubility kinetic [1]: 351 µM (≈ 151 µg/mL)
CLint scaled [3]: 12.3 mL/min/kg
Papp [5]: 14.6 ×10⁻⁶ cm/s

Structure (SMILES): Cc1cnc(NC(=O)c2cc(Oc3ccc(S(C)(=O)=O)cc3)c3cn(CCO)nc3c2)cn1
solubility kinetic [1]: 24.4 µM (≈ 11.4 µg/mL)
CLint scaled [3]: < 8.9 mL/min/kg
EC50 (Hexokinase-4 [4]): 1540 nM
Papp [5]: 6.3 ×10⁻⁶ cm/s

Structure (SMILES): CCn1cc2c(Oc3cnc(C(=O)N(C)C)c(F)c3)cc(C(=O)Nc3cnc(C)cn3)cc2n1
solubility kinetic [1]: 367 µM (≈ 170 µg/mL)
logD [2]: 1.8
CLint scaled [3]: 10.4 mL/min/kg
EC50 (Hexokinase-4 [4]): 230 nM
Papp [5]: 13.8 ×10⁻⁶ cm/s

Structure (SMILES): CCn1cc2c(Oc3cnc(C(=O)N4CCC4)c(F)c3)cc(C(=O)Nc3cnc(C)cn3)cc2n1
Activity (Rattus norvegicus [6]): Non-toxic
solubility kinetic [1]: 84.8 µM (≈ 40.3 µg/mL)
half-life [7]: 2.6 h
clearance [8]: 10.5 mL/min/kg
logD [2]: 2.01
AUC [9]: 1580 ng·h/mL
Vd [10]: 0.61 L/kg
AUC [11]: 5440 ng·h/mL
CLint scaled [3]: < 8 mL/min/kg
Activity [12]: Non-toxic
Cmax [13]: 1820 ng/mL
half-life [14]: 1 h
fraction unbound [15]: 0.18
dose excreted [16]: < 1%
EC50 (INS1): 170 nM
bioavailability [17]: 69%
EC50 (Hexokinase-4 [4]): 120 nM
Papp [5]: 16.3 ×10⁻⁶ cm/s
IC50 [18]: > 300000 nM
EC50 (Hexokinase-4 [19]): 350 nM
Cmax [20]: 1490 ng/mL
fraction unbound [21]: 0.2
Activity (Rattus norvegicus [22]): Dose-dependent effect
Activity (Rattus norvegicus [23]): 22%
Activity (Salmonella typhimurium): Non-toxic

Structure (SMILES): CCS(=O)(=O)c1ccc(Oc2cc(C(=O)Nc3cnc(C)cn3)cc3nn(C)cc23)cc1
solubility kinetic [1]: 69 µM (≈ 31.2 µg/mL)
CLint scaled [3]: < 8 mL/min/kg
EC50 (Hexokinase-4 [4]): 980 nM
Papp [5]: 10.6 ×10⁻⁶ cm/s

Structure (SMILES): Cc1cnc(NC(=O)c2cc(Oc3ccc(S(N)(=O)=O)cc3)c3cn(C)nc3c2)cn1
EC50 (Hexokinase-4 [4]): 2320 nM

Structure (SMILES): Cc1cnc(NC(=O)c2cc(Oc3cnc(C(=O)N(C)C)nc3)c3cn(C)nc3c2)cn1
solubility kinetic [1]: 446 µM (≈ 193 µg/mL)
CLint scaled [3]: < 8 mL/min/kg
EC50 (Hexokinase-4 [4]): 910 nM
Papp [5]: 11.5 ×10⁻⁶ cm/s

Structure (SMILES): Cc1cnc(NC(=O)c2cc(Oc3cnc(C(=O)N(C)C)c(F)c3)c3cn(C)nc3c2)cn1
solubility kinetic [1]: 328 µM (≈ 147 µg/mL)
CLint scaled [3]: < 8 mL/min/kg
EC50 (Hexokinase-4 [4]): 400 nM
Papp [5]: 20.2 ×10⁻⁶ cm/s

Structure (SMILES): Cc1cnc(NC(=O)c2cc(Oc3ccc(S(C)(=O)=O)cc3)c3cn(C4CC4)nc3c2)cn1
solubility kinetic [1]: 0.5 µM (≈ 0.232 µg/mL)
CLint scaled [3]: < 8 mL/min/kg
EC50 (Hexokinase-4 [4]): 2030 nM
Papp [5]: 15.5 ×10⁻⁶ cm/s

Now from value to compound:

solubility kinetic [1]: 123 µM (≈ 53.2 µg/mL)
logD [2]: 1.87
CLint scaled [3]: 13.7 mL/min/kg
EC50 (Hexokinase-4 [4]): 620 nM
Papp [5]: 17 ×10⁻⁶ cm/s
Structure (SMILES): Cc1cnc(NC(=O)c2cc(Oc3cnc(C(=O)N(C)C)cn3)c3cc(C)nn3c2)cn1

solubility kinetic [1]: 2.3 µM (≈ 1.07 µg/mL)
CLint scaled [3]: < 8 mL/min/kg
EC50 (Hexokinase-4 [4]): 310 nM
Papp [5]: 14.2 ×10⁻⁶ cm/s
Structure (SMILES): CCCn1cc2c(Oc3ccc(S(C)(=O)=O)cc3)cc(C(=O)Nc3cnc(C)cn3)cc2n1

solubility kinetic [1]: 73 µM (≈ 33.8 µg/mL)
CLint scaled [3]: < 8 mL/min/kg
EC50 (Hexokinase-4 [4]): 510 nM
Papp [5]: 17.8 ×10⁻⁶ cm/s
Structure (SMILES): Cc1cnc(NC(=O)c2cc(Oc3ccc(S(=O)(=O)C4CC4)cc3)c3cn(C)nc3c2)cn1

solubility kinetic [1]: 134 µM (≈ 62.5 µg/mL)
CLint scaled [3]: < 8 mL/min/kg
EC50 (Hexokinase-4 [4]): 440 nM
Papp [5]: 13.6 ×10⁻⁶ cm/s
Structure (SMILES): Cc1cnc(NC(=O)c2cc(Oc3ccc(S(=O)(=O)N(C)C)cc3)c3cn(C)nc3c2)cn1

solubility kinetic [1]: 454 µM (≈ 199 µg/mL)
CLint scaled [3]: < 8 mL/min/kg
EC50 (Hexokinase-4 [4]): 1930 nM
Papp [5]: 20.4 ×10⁻⁶ cm/s
Structure (SMILES): Cc1cnc(NC(=O)c2cc(Oc3ccc(S(C)(=O)=O)cc3)c3cn(C)nc3c2)cn1

solubility kinetic [1]: 70 µM (≈ 32.3 µg/mL)
CLint scaled [3]: < 8 mL/min/kg
EC50 (Hexokinase-4 [4]): 340 nM
Papp [5]: 11.9 ×10⁻⁶ cm/s
Structure (SMILES): Cc1cnc(NC(=O)c2cc(Oc3cnc(C(=O)N4CCC4)c(F)c3)c3cn(C)nc3c2)cn1

solubility kinetic [1]: 192 µM (≈ 83 µg/mL)
logD [2]: 0.83
CLint scaled [3]: < 8.5 mL/min/kg
EC50 (Hexokinase-4 [4]): 990 nM
Papp [5]: 20.8 ×10⁻⁶ cm/s
Structure (SMILES): Cc1cnc(NC(=O)c2cc(Oc3cnc(C(=O)N(C)C)cn3)c3cn(C)nc3c2)cn1

solubility kinetic [1]: 27 µM (≈ 12.2 µg/mL)
CLint scaled [3]: < 8.6 mL/min/kg
Structure (SMILES): CNS(=O)(=O)c1ccc(Oc2cc(C(=O)Nc3cnc(C)cn3)cc3nn(C)cc23)cc1

logD [2]: 2.16
CLint scaled [3]: < 8 mL/min/kg
Structure (SMILES): Cc1cnc(NC(=O)c2cc(Oc3cnc(C(=O)N(C)C)cn3)c3cc(C)oc3c2)cn1
